Assay results pooled from the literature.
Protocols differ between the studies behind these lines.
ABL1 Q252H non-phosphorylated: Tyrosine-protein kinase ABL1, non-phosphorylated (ABL1, Homo sapiens, UniProt P00519, Q252H)
ABL1 non-phosphorylated: Tyrosine-protein kinase ABL1, non-phosphorylated (ABL1, Homo sapiens, UniProt P00519)
ABL1 Y253F phosphorylated: Tyrosine-protein kinase ABL1, phosphorylated (ABL1, Homo sapiens, UniProt P00519, Y253F)
ABL1 F317I phosphorylated: Tyrosine-protein kinase ABL1, phosphorylated (ABL1, Homo sapiens, UniProt P00519, F317I)
ABL1 Q252H: Tyrosine-protein kinase ABL1 (ABL1, Homo sapiens, UniProt P00519, Q252H)
ABL1 T315I phosphorylated: Tyrosine-protein kinase ABL1, phosphorylated (ABL1, Homo sapiens, UniProt P00519, T315I)
ABL1 H396P phosphorylated: Tyrosine-protein kinase ABL1, phosphorylated (ABL1, Homo sapiens, UniProt P00519, H396P)
ABL1 F317I non-phosphorylated: Tyrosine-protein kinase ABL1, non-phosphorylated (ABL1, Homo sapiens, UniProt P00519, F317I)
ABL1 M351T: Tyrosine-protein kinase ABL1 (ABL1, Homo sapiens, UniProt P00519, M351T)

| SMILES | target | test | conditions | remaining binding |
| --- | --- | --- | --- | --- |
| COc1cnc(Nc2cccc(S(N)(=O)=O)c2)nc1N1CCN(c2ccccc2)CC1 | ABL1 Q252H non-phosphorylated | binding, competition with immobilised ligand | 1 µM | 78% |
| C=CC(=O)N1CCC(C(=O)NCC(=O)N2CCN(c3nc(-c4cnc(N)nc4C(F)F)nc(N4CCOCC4)n3)CC2)CC1 | ABL1 non-phosphorylated | binding, competition with immobilised ligand | 1 µM | 80% |
| CN(c1nccc(-c2cnn3ncccc23)n1)C1CC1 | Tyrosine-protein kinase ABL1 (ABL1, Homo sapiens, UniProt P00519, F317I) | binding | 1 µM | 100% |
| O=C(c1ccc(Nc2ncc(Cl)c(-c3cc4ccccc4s3)n2)cc1)N1CCC(N2CCCC2)CC1 | ABL1 Y253F phosphorylated | binding, competition with immobilised ligand | 1 µM | 8% |
| N[C@H]1CCN(c2nccc(-c3cnn4ncccc34)n2)C1 | Tyrosine-protein kinase ABL1 (ABL1, Homo sapiens, UniProt P00519, Y253F) | binding | 1 µM | 53% |
| CN1CCN(c2ccc(Nc3nccc(-c4ccccc4)n3)cc2C(F)(F)F)CC1 | Tyrosine-protein kinase ABL1 (ABL1, Homo sapiens, UniProt P00519, E255K) | binding | 10 µM | 22% |
| CN(CCCC(F)(F)F)c1nccc(-c2cnn3ncccc23)n1 | Tyrosine-protein kinase ABL1 (ABL1, Homo sapiens, UniProt P00519, T315I) | binding | 1 µM | 100% |
| O=C(N[C@H]1CCCCC/C=C\C2C[C@@]2(C(=O)O)NC(=O)[C@@H]2C[C@@H](Oc3ccncc3)CN2C1=O)OC1CCCC1 (some centres unmarked) | ABL1 F317I phosphorylated | binding | 1 µM | 96% |
| COc1ncc2cc3ccccc3nc2c1C#N | ABL1 Q252H non-phosphorylated | cell-free assay, competition with immobilised ligand | 5 µM | 100% |
| CCOCCn1cc(C(=O)Nc2ccc(-n3nc(-c4cccnc4)cc3C(F)(F)F)cn2)ccc1=O | Tyrosine-protein kinase ABL1, phosphorylated (ABL1, Homo sapiens, UniProt P00519, Q252H) | cell-free assay, competition with immobilised ligand | 1 µM | 73% |
| Cc1cnc(Nc2ccc(C(=O)N3CCC(N4CCCC4)CC3)cc2)nc1-c1cc2ccccc2s1 | ABL1 Q252H non-phosphorylated | binding, competition with immobilised ligand | 1 µM | 1.1% |
| c1cnn2ncc(-c3ccnc(N4CCC45COC5)n3)c2c1 | ABL1 Q252H | binding | 1 µM | 69% |
| O=C(NCC1CCOCC1)c1n[nH]cc1NC(=O)c1c(F)cccc1F | ABL1 F317I phosphorylated | binding, competition with immobilised ligand | 1 µM | 84% |
| CCN1CCN(Cc2ccc(C(=O)Nc3ccc(C)c(Oc4ccc5c(c4)CC(=O)N5)c3)cc2C(F)(F)F)CC1 | Tyrosine-protein kinase ABL1, phosphorylated (ABL1, Homo sapiens, UniProt P00519, F317L) | binding, competition with immobilised ligand | 1 µM | 9.6% |
| CC(=O)N1CCC(c2ccc(C(=O)NC(=N)N)cc2C(F)(F)F)CC1 | ABL1 T315I phosphorylated | cell-free assay, competition with immobilised ligand | 1 µM | 95% |
| CC1CCCN1c1nccc(-c2cnn3ncccc23)n1 (centres unmarked) | Tyrosine-protein kinase ABL1 (ABL1, Homo sapiens, UniProt P00519, H396P) | binding | 1 µM | 80% |
| O=C(Nc1c[nH]nc1C(=O)NC1CCNCC1)c1cc(F)cc(F)c1 | ABL1 Q252H non-phosphorylated | binding, competition with immobilised ligand | 1 µM | 100% |
| CN(C)c1nccc(-c2cnc3ncccn23)n1 | ABL1 Q252H | binding | 1 µM | 72% |

| SMILES | target | test | conditions | remaining binding |
| --- | --- | --- | --- | --- |
| COc1cnc(Nc2cccc(S(N)(=O)=O)c2)nc1N1CCN(c2ccccc2)C(=O)C1 | ABL1 H396P phosphorylated | binding, competition with immobilised ligand | 1 µM | 97% |
| Nc1ncc2c(n1)-c1c([nH]c3ccc(C#CC4CC4)cc13)CCCC2 | Tyrosine-protein kinase ABL1, non-phosphorylated (ABL1, Homo sapiens, UniProt P00519, F317L) | binding, competition with immobilised ligand | 1 µM | 63% |
| O=C(NCCCN1CCOCC1)c1ccc(Nc2nccc(-c3cc4ccccc4s3)n2)cc1 | ABL1 non-phosphorylated | binding, competition with immobilised ligand | 1 µM | 37% |
| CNC(=O)[C@@H]1CC[C@@H](n2c(-c3ccc4cnccc4c3)nc3ccc(C(=O)NCc4cccc(C(N)=O)c4)cc32)C1 | ABL1 T315I phosphorylated | binding, competition with immobilised ligand | 1 µM | 100% |
| O=C(c1ccc(Nc2ncc(Cl)c(-c3ccc(Cl)s3)n2)cc1)N1CCC(N2CCCC2)CC1 | ABL1 H396P phosphorylated | binding, competition with immobilised ligand | 1 µM | 4.3% |
| C[C@@H](c1ccc(-n2cnc3c(N)ncnc32)cc1)N1CCc2nn(C)c(Cc3ccccc3)c2C1=O | ABL1 non-phosphorylated | binding, competition with immobilised ligand | 0.1 µM | 15% |
| O=C(c1ccc(Nc2nccc(-c3cc4ccccc4s3)n2)cc1)N1CCC(N2CCCC2)CC1 | Tyrosine-protein kinase ABL1, phosphorylated (ABL1, Homo sapiens, UniProt P00519) | binding, competition with immobilised ligand | 1 µM | 21% |
| CN(C(=O)c1ccccc1)c1cc(N(C)c2ccc3c(c2)CCc2ccc(C(=O)NCCN4CCOCC4)cc2C3=O)ccc1F | ABL1 F317I non-phosphorylated | binding, competition with immobilised ligand | 1 µM | 79% |
| O=C(NCCCN1CCOCC1)c1ccc(Nc2ncc(Cl)c(-c3ccc(Cl)s3)n2)cc1 | ABL1 non-phosphorylated | binding, competition with immobilised ligand | 1 µM | 26% |
| CO[C@@H](C)c1c(Nc2ccc([C@H](N(C)C(=O)C3CCS(=O)(=O)CC3)C(F)(F)F)cc2)cnc2cc(Cl)nn12 | ABL1 F317I non-phosphorylated | binding, competition with immobilised ligand | 1 µM | 100% |
| c1cncc(-c2cccc(Nc3nccc(NC4CCCCC4)n3)c2)c1 | ABL1 F317I non-phosphorylated | binding, competition with immobilised ligand | 10 µM | 100% |
| CS(=O)(=O)NCC[C@H](NC(=O)c1cncc2c1cnn2-c1ccc(F)cc1)c1ccnc(S(C)(=O)=O)c1 | ABL1 Y253F phosphorylated | cell-free assay, competition with immobilised ligand | 1 µM | 95% |
| F[C@@H]1CCN(c2nccc(-c3cnn4ncccc34)n2)C1 | ABL1 M351T | binding | 1 µM | 100% |
| CC1=C(C#N)C(c2ccc3c(c2)c(NC(=O)c2ccccc2C)nn3C)C(C#N)=C(C)N1 | ABL1 F317I non-phosphorylated | binding, competition with immobilised ligand | 1 µM | 100% |
| COC(=O)Nc1nc2ccc(C(=O)c3ccccc3)cc2[nH]1 | ABL1 non-phosphorylated | cell-free assay, competition with immobilised ligand | 10 µM | 2% |
| C[C@@H]1CCN(c2nccc(-c3cnn4ncccc34)n2)C1 | ABL1 M351T | binding | 1 µM | 100% |
| CN1CCN(c2cnc3c(C4CCN(C(=O)c5ccc(OC(F)(F)F)cc5N)CC4)ncnc3c2)CC1 | ABL1 non-phosphorylated | cell-free assay, competition with immobilised ligand | 1 µM | 91% |
